The values below come from ChEMBL document CHEMBL3864151, “Discovery of imidazopyridazines as potent Pim-1/2 kinase inhibitors” (Bioorg Med Chem Lett, 2016).

The nature of data set [1]: Intrinsic clearance in rat liver microsomes at 1 uM after 30 mins by LC-MS HRMS analysis. It is filed as ADME. The following applies: read-out: CLH. Background: Microsomes from liver hold many membrane-bound enzymes, among them those of drug oxidation.
A short description of data set [2]: Intrinsic clearance in human liver microsomes at 1 uM after 30 mins by LC-MS HRMS analysis. It is filed as ADME. To be noted: read-out: CLH.
Data set [3] has as its target Serine/threonine-protein kinase pim-1 (Homo sapiens, UniProt P11309). The data set can be described thus: Inhibition of recombinant Pim1 (unknown origin) by electrochemiluminescence assay.
Data set [4] concerns the target Serine/threonine-protein kinase pim-2 (Homo sapiens, UniProt Q9P1W9). The data set can be described thus: Inhibition of recombinant Pim2 (unknown origin) by electrochemiluminescence assay.
In data set [5] the target is Serine/threonine-protein kinase PIM (Homo sapiens, UniProt P11309+Q9P1W9+Q86V86). The data set can be described thus: Inhibition of Pim1/2 in human KMS-12 cells assessed as decrease in BAD phosphorylation at Ser112 by Western blot method. The class given is cell-based. (In general: Immunoblotting shows a protein as a band on a membrane.)
A short description of data set [6]: Clearance in Sprague-Dawley rat at 2 mg/kg, iv. It is filed as ADME, organism-based. The following applies: in vivo; for clearance: Sprague-Dawley. The procedure, abridged:
(§1)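 Male Sprague Dawley rats, 3 animals per dosing route, mean values. iv dose 2 mg/kg as a solution in DMSO; po dose 5 mg/kg in 1% Tween 80, 2% HPMC, 97% water/methanesulfonic acid pH 2.2.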

Data set [7] is described as follows: Volume of distribution at steady state in Sprague-Dawley rat at 2 mg/kg, iv. It is filed as ADME, organism-based. The following applies: in vivo, read-out: Vdss. The procedure, abridged: as §1
Data set [8] can be described thus: Mean residence time in Sprague-Dawley rat at 2 mg/kg, iv. The class given is ADME, organism-based. The following applies: in vivo. The procedure, abridged: as §1
Data set [9] in a line: AUC (0 to infinity) in Sprague-Dawley rat at 5 mg/kg, po. It is filed as ADME, organism-based. The arrangement: dose 5 mg/kg, route oral, time infinity. The following applies: in vivo; for AUC(0-inf): Sprague-Dawley. The procedure, abridged:
as §1

Data set [10] can be described thus: Oral bioavailability in Sprague-Dawley rat at 5 mg/kg. It is filed as ADME, organism-based. To be noted: in vivo; for bioavailability: Sprague-Dawley. The procedure, abridged:
as §1

Data set [11] is described as follows: Clearance in Sprague-Dawley rat at 2 mg/kg, iv relative to liver blood flow. It is filed as ADME, organism-based. The following applies: in vivo. The procedure, abridged:
as §1

Data set [12] concerns the target Voltage-gated inwardly rectifying potassium channel KCNH2 (Homo sapiens, UniProt Q12809). The data set can be described thus: Inhibition of radiolabeled dofetilide binding to human ERG expressed in HEK293 cells.

Sequence of Serine/threonine-protein kinase pim-2 (Q9P1W9 whole entry): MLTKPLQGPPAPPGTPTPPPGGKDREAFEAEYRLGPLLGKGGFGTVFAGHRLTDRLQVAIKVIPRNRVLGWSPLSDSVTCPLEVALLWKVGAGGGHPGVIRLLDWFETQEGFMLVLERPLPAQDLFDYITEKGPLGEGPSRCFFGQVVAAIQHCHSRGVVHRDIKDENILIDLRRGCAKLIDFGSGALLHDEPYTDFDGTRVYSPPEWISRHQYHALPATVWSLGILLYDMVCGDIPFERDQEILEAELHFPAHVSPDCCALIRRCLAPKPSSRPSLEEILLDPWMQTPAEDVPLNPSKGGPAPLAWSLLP
Sequence of Serine/threonine-protein kinase pim-1 (P11309 whole entry): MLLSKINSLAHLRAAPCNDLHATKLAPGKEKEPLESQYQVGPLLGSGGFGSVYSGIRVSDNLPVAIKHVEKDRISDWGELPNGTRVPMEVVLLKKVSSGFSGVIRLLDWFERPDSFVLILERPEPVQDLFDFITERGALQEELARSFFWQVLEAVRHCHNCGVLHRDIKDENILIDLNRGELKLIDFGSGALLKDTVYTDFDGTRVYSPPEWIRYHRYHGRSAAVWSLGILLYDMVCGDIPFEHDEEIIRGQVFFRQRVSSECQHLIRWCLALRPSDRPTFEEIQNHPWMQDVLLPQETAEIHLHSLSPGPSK
Sequence of Voltage-gated inwardly rectifying potassium channel KCNH2 (Q12809 whole entry): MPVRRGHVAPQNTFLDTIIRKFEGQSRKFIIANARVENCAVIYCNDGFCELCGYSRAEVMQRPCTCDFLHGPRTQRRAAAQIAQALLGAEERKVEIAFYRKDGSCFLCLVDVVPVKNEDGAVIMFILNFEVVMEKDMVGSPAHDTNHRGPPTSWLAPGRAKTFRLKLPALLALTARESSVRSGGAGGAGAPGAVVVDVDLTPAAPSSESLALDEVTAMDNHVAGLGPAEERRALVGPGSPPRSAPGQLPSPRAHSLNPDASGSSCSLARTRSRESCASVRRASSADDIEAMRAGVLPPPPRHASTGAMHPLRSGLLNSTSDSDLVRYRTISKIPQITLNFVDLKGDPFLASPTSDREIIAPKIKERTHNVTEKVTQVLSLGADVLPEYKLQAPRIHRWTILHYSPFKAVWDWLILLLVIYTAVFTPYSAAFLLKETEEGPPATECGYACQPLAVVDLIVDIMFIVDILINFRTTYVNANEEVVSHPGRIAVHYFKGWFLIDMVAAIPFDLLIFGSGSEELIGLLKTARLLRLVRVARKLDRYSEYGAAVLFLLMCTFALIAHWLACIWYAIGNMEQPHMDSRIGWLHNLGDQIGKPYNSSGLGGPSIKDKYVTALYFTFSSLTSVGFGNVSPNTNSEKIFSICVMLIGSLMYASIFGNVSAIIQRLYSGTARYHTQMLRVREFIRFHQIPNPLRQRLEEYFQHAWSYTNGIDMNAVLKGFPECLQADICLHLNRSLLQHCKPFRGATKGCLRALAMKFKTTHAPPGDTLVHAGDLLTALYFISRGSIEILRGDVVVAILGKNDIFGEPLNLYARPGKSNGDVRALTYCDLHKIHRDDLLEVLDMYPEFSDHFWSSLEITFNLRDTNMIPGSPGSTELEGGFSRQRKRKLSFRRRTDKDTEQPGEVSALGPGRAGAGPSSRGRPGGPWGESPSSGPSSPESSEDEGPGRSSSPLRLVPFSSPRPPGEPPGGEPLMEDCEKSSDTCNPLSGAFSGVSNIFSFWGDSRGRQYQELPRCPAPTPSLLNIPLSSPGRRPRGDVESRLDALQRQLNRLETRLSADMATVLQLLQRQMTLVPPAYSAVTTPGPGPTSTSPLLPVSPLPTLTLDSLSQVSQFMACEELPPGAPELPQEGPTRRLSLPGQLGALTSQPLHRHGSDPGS

Take `N[C@H]1CCCN(c2ccncc2Nc2ncc3ccc(Cl)nn23)C1`: the microsomal CLint at 1 µM was 27 µL/min/mg in data set [1] and 18 µL/min/mg in data set [2].

`N[C@@H]1CN(c2ccncc2Nc2ncc3ccc(-c4c(F)cccc4F)nn23)CC[C@H]1F`: the microsomal CLint at 1 µM is above 399 µL/min/mg in [1] and 443 µL/min/mg in [2].

`C[C@@H]1CCN(c2ccncc2Nc2ncc3ccc(-c4c(F)cccc4F)nn23)C[C@H]1N`: the half-maximal inhibitory concentration (IC50) in [3] amounted to 0.035 nM; in data set [4], 0.18 nM; in [5], 212 nM. The microsomal CLint at 1 µM turned out to be 219 µL/min/mg in data set [1] and 71 µL/min/mg in data set [2].

On to `N[C@H]1CCCN(c2cnccc2Nc2ncc3ccc(-c4c(F)cccc4F)nn23)C1`, for which the microsomal CLint at 1 µM in data set [1] amounted to 61 µL/min/mg; in data set [2], 67 µL/min/mg.

Take `N[C@H]1CCCN(c2ccncc2Nc2ncc3ccc(-c4ccc(Cl)cc4Cl)nn23)C1`: the results for the half-maximal inhibitory concentration (IC50) in data set [3] and in data set [5] were 1.8 nM and 5007 nM, respectively. The microsomal CLint at 1 µM in [1] worked out at 260 µL/min/mg; in data set [2] it was 100 µL/min/mg.

Consider `N[C@H]1C[C@@H](F)CN(c2ccncc2Nc2ncc3ccc(-c4c(F)cccc4F)nn23)C1`, for which the concentration for half-maximal inhibition (IC50) in data set [3] was determined as 0.78 nM; in data set [5], 983 nM. Moreover, the microsomal CLint at 1 µM in data set [1] amounted to 143 µL/min/mg; in [2], 51 µL/min/mg.

As for `O[C@H]1CCCN(c2ccncc2Nc2ncc3ccc(-c4c(F)cccc4F)nn23)C1`, the IC50 came to 2.9 nM in [3] and 4807 nM in [5]. Further, the figures for the microsomal CLint at 1 µM in data set [1] and in [2] were above 399 µL/min/mg and 472 µL/min/mg, respectively.

Turning to `C[C@@H]1CC[C@H](N)CN1c1ccncc1Nc1ncc2ccc(-c3cccc(F)n3)nn12`, the microsomal CLint at 1 µM was determined as 194 µL/min/mg in [1] and 71 µL/min/mg in data set [2].

For the compound `N[C@H]1CCCN(c2ccncc2Nc2ncc3ccc(-c4cccnc4F)nn23)C1`, the IC50 in data set [3] turned out to be 0.23 nM; in [5], 6599 nM. Moreover, the results for the microsomal CLint at 1 µM in [1] and in data set [2] were 39 µL/min/mg and 34 µL/min/mg, respectively.

For the compound `N[C@H]1CCCN(c2ccccc2Nc2ncc3ccc(-c4c(F)cccc4F)nn23)C1`, the IC50 in data set [5] was determined as 3440 nM. The microsomal CLint at 1 µM in [1] was found to be 63 µL/min/mg; in data set [2], 82 µL/min/mg.

In the case of `N[C@H]1CCN(c2ccncc2Nc2ncc3ccc(-c4c(F)cccc4F)nn23)C1`, the values for the microsomal CLint at 1 µM in data set [1] and in [2] were below 14 µL/min/mg and 15 µL/min/mg, respectively.

Regarding `C[C@]1(N)CCCN(c2ccncc2Nc2ncc3ccc(-c4c(F)cccc4F)nn23)C1` (racemic), the microsomal CLint at 1 µM in [1] is 311 µL/min/mg; in data set [2], 91 µL/min/mg.

On to `C[C@H]1C[C@H](N)CN(c2ccncc2Nc2ncc3ccc(-c4c(F)cccc4F)nn23)C1`, for which the microsomal CLint at 1 µM in data set [1] came out at 347 µL/min/mg; in [2], 111 µL/min/mg.

`N[C@H]1CCCN(c2ccncc2Nc2ncc3ccc(-c4ncccc4F)nn23)C1`: the microsomal CLint at 1 µM in data set [1] was found to be 40 µL/min/mg; in [2], 36 µL/min/mg. The clearance in data set [6] is 11.7 mL/min/kg. In [7], the Vd stood at 3.3 L/kg. This compound gave an MRT in data set [8] of 4.1 h. In data set [9], this compound yielded an AUC(0-inf) of 7.3 µM·h. Besides, the bioavailability in data set [10] was 28%. The same compound had a CL in data set [11] of 21%.

In the case of `N[C@H]1CCC[C@@H](c2ccncc2Nc2ncc3ccc(-c4c(F)cccc4F)nn23)C1` (racemic), the values for the half-maximal inhibitory concentration (IC50) in data set [3] and in data set [5] were 3.7 nM and 5120 nM, respectively. In addition, the results for the microsomal CLint at 1 µM in data set [1] and in data set [2] were 106 µL/min/mg and below 10 µL/min/mg, respectively.

`N[C@H]1CCCN(c2ccncc2Nc2ncc3ccc(-c4nccs4)nn23)C1`: the results for the 50% inhibitory concentration (IC50) in data set [4] and in data set [5] were 2.9 nM and 602 nM, respectively. In addition, the microsomal CLint at 1 µM in data set [1] was 54 µL/min/mg; in data set [2], 27 µL/min/mg.

Turning to `C[C@H]1CC[C@H](N)CN1c1ccncc1Nc1ncc2ccc(-c3c(F)cccc3F)nn12`, the microsomal CLint at 1 µM in [1] is 477 µL/min/mg; in data set [2] it was 80 µL/min/mg.

Turning to `N[C@H]1CCCN(c2ccncc2Nc2ncc3ccc(-c4ccccc4F)nn23)C1`, the IC50 in data set [3] worked out at 0.23 nM; in data set [4], 1.6 nM; in [5], 1536 nM. For the same compound, the microsomal CLint at 1 µM in data set [1] was found to be 120 µL/min/mg; in data set [2] it was 48 µL/min/mg.

For `N[C@H]1CCCN(c2ccncc2Nc2ncc3ccc(-c4ccc(F)cc4F)nn23)C1`, the results for the concentration for half-maximal inhibition (IC50) in data set [3], in data set [4] and in data set [5] were 0.38 nM, 3.1 nM and 1761 nM, respectively. Also, the results for the microsomal CLint at 1 µM in data set [1] and in data set [2] were 132 µL/min/mg and 31 µL/min/mg, respectively.

`Fc1cccc(F)c1-c1ccc2cnc(Nc3cnccc3N3CCCCC3)n2n1`: the results for the microsomal CLint at 1 µM in data set [1] and in data set [2] were above 399 µL/min/mg and 399 µL/min/mg, respectively.

Turning to `C[C@H]1[C@@H](N)CCCN1c1ccncc1Nc1ncc2ccc(-c3c(F)cccc3F)nn12`, the microsomal CLint at 1 µM in [1] was 312 µL/min/mg.

In the case of `C[C@@H]1CC[C@H](N)CN1c1ccncc1Nc1ncc2ccc(-c3c(F)cccc3F)nn12`, the results for the microsomal CLint at 1 µM in [1] and in data set [2] were above 399 µL/min/mg and 203 µL/min/mg, respectively. Besides, in data set [6], the clearance was 91.7 mL/min/kg. Further, the Vd in data set [7] came to 21.7 L/kg. This compound yielded an MRT in [8] of 4 h. The compound also returned an AUC(0-inf) in [9] of 3.3 µM·h. Moreover, the bioavailability in [10] was 141%. For the same compound, the IC50 in [12] was determined as 19700 nM.

`C[C@@H]1[C@@H](N)CCCN1c1ccncc1Nc1ncc2ccc(-c3c(F)cccc3F)nn12`: the microsomal CLint at 1 µM in data set [1] came out at 344 µL/min/mg; in [2], 79 µL/min/mg.

In the case of `N[C@@H]1CCCN(c2ccncc2Nc2ncc3ccc(-c4c(F)cccc4F)nn23)C1`, the microsomal CLint at 1 µM is 280 µL/min/mg in data set [1] and 90 µL/min/mg in data set [2].

On to `C[C@@H]1C[C@H](N)CN(c2ccncc2Nc2ncc3ccc(-c4ncccc4F)nn23)C1`, for which the microsomal CLint at 1 µM amounted to 91 µL/min/mg in data set [1] and 33 µL/min/mg in data set [2]. The clearance in data set [6] was 26.7 mL/min/kg. Moreover, in [7], the Vd was 6.7 L/kg. Also, in data set [8], the mean residence time MRT turned out to be 4.3 h. The AUC(0-inf) in data set [9] is 3.2 µM·h. Further, the bioavailability in [10] came to 60%.

For `CN[C@H]1CCCN(c2ccncc2Nc2ncc3ccc(-c4c(F)cccc4F)nn23)C1`, the microsomal CLint at 1 µM in data set [1] is 185 µL/min/mg; in data set [2], 66 µL/min/mg.

For `C[C@H]1CCN(c2ccncc2Nc2ncc3ccc(-c4c(F)cccc4F)nn23)C[C@H]1N`, the half-maximal inhibitory concentration (IC50) amounted to 0.26 nM in [3] and 2982 nM in data set [5]. Further, the microsomal CLint at 1 µM in data set [1] was above 399 µL/min/mg; in [2] it was 130 µL/min/mg.

In the case of `N[C@H]1CCCN(c2ccncc2Nc2ncc3ccc(-c4ccccn4)nn23)C1`, the half-maximal inhibitory concentration (IC50) in data set [5] was found to be 1760 nM. The microsomal CLint at 1 µM in data set [1] and in [2] was below 10 µL/min/mg in each case.

`N[C@H]1CCCN(c2sncc2Nc2ncc3ccc(-c4c(F)cccc4F)nn23)C1`: the IC50 in data set [3] is 56 nM; in [4] it was 148 nM. Also, the microsomal CLint at 1 µM came to 167 µL/min/mg in data set [1] and 28 µL/min/mg in data set [2].

Consider `N[C@H]1CCCN(c2ncncc2Nc2ncc3ccc(-c4c(F)cccc4F)nn23)C1`, for which the half-inhibitory concentration (IC50) in [5] was above 15800 nM. Besides, the results for the microsomal CLint at 1 µM in data set [1] and in data set [2] were 110 µL/min/mg and 28 µL/min/mg, respectively.

In the case of `N[C@H]1CCCN(c2ccnc(NC(=O)c3c[nH]c4ccc(-c5ccccc5F)nc34)c2)C1`, the 50% inhibitory concentration (IC50) in data set [3] turned out to be 65 nM; in data set [4], 314 nM.

Take `N[C@H]1CCCN(c2ccncc2Nc2ncc3ccc(-c4c(F)cccc4F)nn23)C1`: the 50% inhibitory concentration (IC50) was 0.07 to 0.1 nM in data set [3] and 403 nM in data set [5]. Further, the microsomal CLint at 1 µM in [1] came out at 130 µL/min/mg; in data set [2] it was 66 µL/min/mg. Further, the CL was found to be 23.3 mL/min/kg in data set [6] and 40% in data set [11]. Further, the Vd in data set [7] was determined as 7.9 L/kg. Moreover, the mean residence time (MRT) in data set [8] was 5.6 h. Also, in [9], the AUC stood at 3.7 µM·h. Also, the F in data set [10] was determined as 16%.

For `N[C@H]1CCCN(c2ccncc2Nc2ncc3ccc(-c4ccccc4Cl)nn23)C1`, the values for the IC50 in [4] and in data set [5] were 3.4 nM and 2668 nM, respectively. In addition, the microsomal CLint at 1 µM in data set [1] stood at 122 µL/min/mg; in [2] it was 90 µL/min/mg.

As a reminder, the IC50 is the point on the concentration scale where inhibition reaches its midpoint. One may read the clearance as the rate of elimination divided by the concentration. A low value points to a low capacity for elimination. What is called MRT is a mean duration of stay, worked out from the concentration-time curve. Usually AUC(0-inf) stands for total exposure, with the tail of the curve extrapolated. Lower therefore signals low exposure. One may read the AUC as the area under the concentration-time curve, a measure of exposure. A higher AUC goes with more exposure.
